# Results from PMC8607274 (Translational Oncology, 2021).
# Assays:
# [1] = Bioavailability study, plasma concentration by HPLC-UV; format: in vivo, Swiss albino mice
# Procedure, shortened: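 Swiss albino mice, n = 2/group, single oral or i.p. dose: test compound 10 mg/kg b.wt, curcumin 20 mg/kg b.wt. Blood sampled at 5, 10, 15 min and 1, 3, 6, 12, 24 h. Plasma protein-precipitated with an equal volume of acetonitrile. HPLC-UV at 1 mL/min, room temperature, detection 312 nm (test compound) or 369 nm (curcumin). Calibration curve in mouse plasma, 1–100 µM. Mean per time point.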
# [2] = test system: various cancer cell lines; details: cited from earlier work
# [3] = test system: xenograft models; details: twice-daily, nude mice; cited from earlier work
# [4] = test system: tumor; details: cited from earlier work
# [5] = test system: PA1 cells; assay: Real time PCR of mitochondrial OXPHOS genes; format: cell-based; details: 48 h
# Procedure, shortened: (§1)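 Total RNA extracted from cells treated with various test-compound concentrations. 2 µg RNA reverse-transcribed to cDNA. qPCR run in triplicate with primers for ND2, CYTB and ATPase 6.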
# [6] = test system: EAC tumor tissue; assay: Histology; format: in vivo, Swiss albino mice; details: ST03 post-treatment
# Procedure, shortened: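 Tumour and organs (kidney, liver, spleen) collected at study end and fixed; paraffin sections (10 µm) H&E-stained. PCNA IHC on 5 µm tumour sections: 3% H2O2 in PBS, antigen retrieval by boiling in 10 mM sodium citrate pH 6. Blocked with 5% goat serum/1% BSA for 30 min. Mouse anti-PCNA 1:100 (1 h RT or overnight 4 °C), biotinylated anti-mouse IgG 1:200, streptavidin-HRP 1:1000, DAB-H2O2.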
# [7] = test system: A2780 cells; assay: Cell cycle analysis; format: cell-based; details: 48 h
# Procedure, shortened: (§2)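 Cells seeded at 1 × 10^5/well, then treated next day with 10, 50 or 75 nM for 48 h. PI (4 µg/ml) added for 5 min at RT. 10,000 events acquired by flow cytometry.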
# [8] = test system: PA1 cells; assay: Transwell migration assay; format: cell-based; details: 40 nM, 48 h treatment, 5 h migration
# Procedure, shortened: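 PA1 cells pretreated with various test-compound concentrations for 48 h, then 1 × 10^5 seeded into 8 µm-pore inserts in serum-free medium, complete medium below, 5 h. Inserts washed in PBS and fixed in 70% ethanol; non-migrated inner cells removed with cotton. Cells stained with 0.2% crystal violet, imaged and quantified by image analysis.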
# [9] = Solubility in 0.6 N HCl; format: physicochemical
# [10] = test system: PA1 cells; assay: Spectrometric ROS measurement; format: cell-based
# Procedure, shortened: (§3)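 Plate-reader ROS: 20,000 cells/well plated; after 24 h washed in PBS. Incubated 1 h in PBS with 10 µM H2DCFDA plus various test-compound concentrations, with or without 20 mM NAC. Fluorescence read at ex 485/em 535. 200 µM H2O2 as positive control.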
# [11] = test system: A2780 cells; assay: Real time PCR of mitochondrial OXPHOS genes; format: cell-based; details: 48 h
# Procedure, shortened: as §1
# [12] = test system: PA-1 cells; assay: Cytotoxicity on ovarian cancer cells compared to curcumin; format: cell-based
# [13] = test system: A2780 cells; assay: Immunoblotting of apoptosis-related proteins; format: cell-based
# Procedure, shortened: (§4)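 Treated and control cells lysed in RIPA buffer with protease inhibitors; protein measured by Bradford. 40 µg resolved by SDS-PAGE and transferred to PVDF. Bands probed with antibodies, detected by enhanced chemiluminescence and quantified by densitometry.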
# [14] = test system: PA1 cells; assay: Immunoblotting of apoptosis-related proteins and MMP1; format: cell-based
# Procedure, shortened: as §4
# [15] = test system: A2780; assay: Cytotoxicity on ovarian cancer cells compared to curcumin; format: cell-based
# [16] = test system: PA1 cells; assay: Intracellular ROS, H2DCFDA flow cytometry; format: cell-based
# Procedure, shortened: (§5)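 Intracellular ROS: 1 × 10^5 cells per 35 mm dish exposed to test compound for 10, 20 and 30 min. Harvested, washed in PBS, stained with H2DCFDA for 30 min and analysed by flow cytometry. H2O2-treated cells as positive control. ROS taken as the histogram shift in median fluorescence intensity versus vehicle control.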
# [17] = test system: A2780 cells; assay: JC-1 mitochondrial membrane potential assay; format: cell-based; details: 10, 50, 75 nM; 48 h
# Procedure, shortened: (§6)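 After 48 h test-compound treatment, cells were harvested and resuspended in staining buffer containing JC-1, 20 min in the dark at 37 °C, 5% CO2. Then resuspended in fresh buffer; 10,000 events acquired by flow cytometry. Valinomycin as positive control.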
# [18] = test system: A2780 cells; assay: Intracellular ROS, H2DCFDA flow cytometry; format: cell-based; details: 75 nM
# Procedure, shortened: as §5
# [19] = test system: PA1 cells; assay: Cell cycle analysis; format: cell-based; details: 48 h
# Procedure, shortened: as §2
# [20] = test system: A2780 cells; assay: Spectrometric ROS measurement; format: cell-based
# Procedure, shortened: as §3
# [21] = Toxicity in experimental animals; format: in vivo, Swiss albino mice
# [22] = test system: human breast cancer cell lines (MDA-MB-231, MDA-MB-468, MCF7); assay: MTT assay of human breast cancer cell lines; format: cell-based; details: 48 h, read-out: IC50 (cytotoxicity)
# [23] = test system: MCF7; assay: MTT assay of human breast cancer cell lines; format: cell-based; details: 48 hours
# [24] = test system: PA1 cells; assay: JC-1 mitochondrial membrane potential assay; format: cell-based; details: 10, 50, 75 nM; 48 h
# Procedure, shortened: as §6
# [25] = test system: Ehrlich ascites carcinoma (EAC) solid tumor; assay: Antitumor activity in EAC solid tumor mice; format: in vivo, Swiss albino mice
# Procedure, shortened: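 EAC cells maintained by intraperitoneal passage in mice every 7 days. Day-7 ascites cells were diluted in PBS, and 1 × 10^6 cells were injected subcutaneously into the thigh. On day 7, caliper-measured tumours were allocated to groups of equal mean size, 5 animals/group, repeated three times (n = 15). Groups: untreated control or test compound 10 mg/kg b.wt i.p. every alternate day. Tumour size and body weight were recorded every alternate day; V = (ab2)/2.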
# [26] = test system: Ehrlich ascites carcinoma (EAC) solid tumor; assay: Chemopreventive effect in EAC solid tumor mice; format: in vivo, Swiss albino mice
# Procedure, shortened: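 Subcutaneous EAC thigh tumour model (1 × 10^6 cells). The treated group got 15 alternate-day doses of test compound (10 mg/kg b.wt) before tumour injection, none at inoculation, then 15 further doses after tumour injection. Compared with untreated controls, n = 5/group. Tumour volume was measured from day 7 after tumour injection, with body weight and physiological parameters. Two independent experiments.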
# [27] = test system: A2780 cells; assay: Cell viability assay with ST03 and NAC; format: cell-based; details: 20 mM NAC, 20 nM ST03, 24 h
# [28] = test system: PA1 cells; assay: Cell viability assay with ST03 and NAC; format: cell-based; details: 20 mM NAC, 20 nM ST03, 24 h
# [29] = Swiss albino, mouse, plasma, ip, 20 mg/kg
# [30] = Swiss albino, mouse, plasma, po, 20 mg/kg
# [31] = Swiss albino, mouse, plasma, ip, 10 mg/kg
# [32] = Swiss albino, mouse, plasma, po, 10 mg/kg
smiles,measurement,setting,value
"COc1cc(/C=C/C(=O)CC(=O)/C=C/c2ccc(O)c(OC)c2)ccc1O [curcumin, reference compound]",Cmax,[1]; [29],2.7 µM
same,Tmax,[1]; [29],3 h
same,Cmax,[1]; [30],13.7 µM
same,Tmax,[1]; [30],0.25 h
same,potency range,[2],~10000 nM
same,effective dosage in xenograft models,[3],50 mg/kg b.wt
same,dosage with antitumor activity in vivo,[4],800 mg/kg of body weight
"O=C1/C(=C/c2ccccc2Cl)CN(C(=O)C(=O)N2C/C(=C\c3ccccc3Cl)C(=O)/C(=C/c3ccccc3Cl)C2)C/C1=C\c1ccccc1Cl [ST03, 1,2-bis[(3E,5E)-3,5-bis[(2-chlorophenyl)methylene]-4-oxo-1-piperidyl]ethane-1,2-dione]","transcription of mitochondrially encoded OXPHOS genes (ND2, CYB, Atpase6)",[5],decrease in the transcription
same,proliferating cells (PCNA staining) in tumor,[6],reduction in proliferating cells
same,tumor cells in H&E stained tumor vs control tissue,[6],significant reduction of tumor cells
same,Bcl2 in tumor extract,[6]; western blot,up-regulation
same,Cmax,[1]; [31],98.4 µM
same,Tmax,[1]; [31],8 h
same,Cmax,[1]; [32],55.2 µM
same,Tmax,[1]; [32],2 h
same,half-life,[1]; [32],3 h
same,presence in plasma until,[1]; intraperitoneal,> 12 h
same,presence in plasma until,[1]; oral,> 12 h
same,bioavailability compared to curcumin,"[1]; oral, ST03 10 mg/kg, curcumin 20 mg/kg",~14 fold
same,detectable in plasma,[1]; route not given,up to 12 h
same,cells accumulated at the sub G0/G1 stage,[7]; 50 nM,~60%
same,cell cycle arrest,"[7]; 10, 50, 75 nM",no notable cell cycle arrest
same,reduction in migration,[8],60%
same,solubility,[9],completely soluble
same,time to peak ROS levels,"[10]; 20 mM ST03 as printed, 20 nM",1 h
same,"transcription of mitochondrially encoded OXPHOS genes (ND2, CYB, Atpase6)",[11],decrease in the transcription
same,cytotoxicity on PA-1 compared with A2780,[12],better cytotoxicity on PA-1 cells
same,cytotoxicity relative to curcumin,[12],100 fold
same,p53 expression,[13],upregulation
same,Bax expression,[13]; 40 nM,increase
same,Bcl2 expression,[13]; 40 nM,significant decrease
same,Cytochrome C,[13]; increasing concentrations,increase
same,p53 expression,[14],upregulation
same,Bax expression,[14]; 40 nM,increase
same,Bcl2 expression,[14]; 40 nM,significant decrease
same,MMP1 expression,[14]; 40 nM,significant decrease
same,Cytochrome C,[14]; increasing concentrations,increase
same,cytotoxicity relative to curcumin,[15],100 fold
same,time at which ROS production was induced,[16]; 40 nM,10 min
same,time at which ROS production was induced,[16]; 50 nM,≤ 10 min
same,potency relative to curcumin,[2],~100 fold
same,"selectivity of toxicity, cancer cells vs normal cells",[2],selectively induces toxicity in cancer cells compared to normal cells
same,JC1 green population (mitochondrial damage),[17],increase in the green population
same,time at which the histogram shifted (ROS production),[18],30 min
same,cells accumulated at the sub G0/G1 stage,[19]; 50 nM,~70%
same,cell cycle arrest,"[19]; 10, 50, 75 nM",no notable cell cycle arrest
same,time to peak ROS levels,"[20]; 20 mM ST03 as printed, 20 nM",1 h
same,"histopathology of kidney, liver and spleen (H&E)",[21]; ST03 post-treatment,no pathological changes
same,RBC count,[21]; end of study,No significant change
same,WBC count vs control group,[21]; end of study,increase in the number of WBCs
same,body weight,"[21]; pre- and post-treatment animals, 10 mg/kg b.wt",no notable weight reduction
same,ALT level,"[21]; serum, end of study",No significant change
same,AST level,"[21]; serum, end of study",No significant change
same,urea level,"[21]; serum, end of study",No significant change
same,IC50,[22],166 to 301 nM
same,IC50 rank among breast cancer cell lines,[23],least IC50
same,JC1 green population (mitochondrial damage),[24],increase in the green population
same,spleen size vs untreated animals,[25]; 10 mg/kg b.wt i.p.,reduction in spleen size
same,tumor growth vs untreated control,"[25]; 10 mg/kg b.wt i.p. every alternate day from day 7, 25 days",significant reduction in tumor growth
same,dosage sufficient to inhibit tumor growth without adverse systemic toxicity,"[25]; 15 doses, tumor allograft",10 mg/kg
same,pre and post-treatment compared with post-treatment alone,[26]; 10 mg/kg b.wt,better results than post-treatment alone
same,tumor growth vs controls,"[26]; pre-treatment with 15 alternate doses of 10 mg/kg b.wt, then post-treatment",significant reduction in tumor growth
"CC(=O)N[C@@H](CS)C(=O)O [NAC, N-acetylcysteine, reference compound]",effect of NAC on ST03 induced ROS,[10]; 20 mM NAC with ST03,blocked ST03 induced increase in ROS
same,effect of NAC on ST03 induced ROS,[20]; 20 mM NAC with ST03,blocked ST03 induced increase in ROS
same,cell death with ST03 in presence of NAC,[27],decrease in cell death
same,cell death with ST03 in presence of NAC,[28],decrease in cell death
"O=C1/C(=C/c2ccccc2)CN(C(=O)C(=O)N2C/C(=C\c3ccccc3)C(=O)/C(=C/c3ccccc3)C2)C/C1=C\c1ccccc1 [1,2-bis[(3E,5E)−3,5-dibenzylidene-4-oxo-1-piperidyl]ethane-1,2-dione, reference compound]",cytotoxic potency compared with curcumin,[2]; multiple cancer cell lines in vitro,greater potency than the parent compound curcumin
